# These entries were drawn from the full list.
# Apaf-1 act = human Apaf-1 activation | activity change, negative = activation, % at 20 µM | hit rate 0.31% among 330,000 | O14727 | Apaf-1 apoptosome caspase-3 activation, DEVD-Rh110 fluorescence; stronger effect = lower value;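 active = activity change at or below -40% at 20 µM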
#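 Material: biochemical Apaf-1 apoptosome reconstitution; Medium: 20 mM HEPES buffer, pH 7.5, containing CHAPS and BSA; Reagent: dATP, cytochrome c, and (Z-DEVD)2-Rh110 caspase-3 substrate; Times: 30 min preincubation, 50 min reaction, room temperature; Signal: Rh110 fluorescence, excitation 480 nm, emission 540 nm; Measure: Caspase-3 activity via Apaf-1.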
# Rh110 act interf = interferes with Rh110 fluorescence, flagging false Apaf-1 activators; shares compounds with Apaf-1 act; 980 tested, under 10 active; Rh110 fluorescence interference, quenched caspase reaction, Ex480/Em540; fluorescence interference (activity change), % at 20 µM, hits read low;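 active = mean activity change at or below -40% when tested at 20 µM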
# Apaf-1 act conf = Apaf-1 (human) activation, single-dose confirmed. reconstituted apoptosome caspase-3 activity, DEVD-Rh110 fluorescence; stronger effect = lower value. activity change, negative = activation, % at 20 µM. hit rate 5% among 980. shares compounds with Apaf-1 act;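 active = mean activity change at or below -40%, meaning activation of 40% or more, at 20 µM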
# * marks the source's active call; other numbers are inactive results; x = not tested or not shown.
SMILES,Apaf-1 act,Rh110 act interf,Apaf-1 act conf
O=C(O)c1cccc(CN2C(=O)CSC2=O)c1,-52.2*,0.3,8.0
CCN1/C(=C/C(C)=C/c2sc3ccccc3[n+]2CC)Sc2ccccc21,52.7,x,x
CC1=CC(C)(C)N2C(=O)C(=Nc3ccc(O)cc3)c3cccc1c32,90.2,x,x
Fc1ccc(F)c(C2=NNC(=Nc3ccccc3F)SC2)c1,-44.9*,5.2,16.3
O=C(CSc1nc(=O)n2ccccc2n1)NCc1ccccc1Cl,48.5,x,x
Cc1noc(C)c1C(=O)OC(C(=O)NC1CCCC1)c1ccc(F)cc1 (stereo not drawn),-51.9*,7.0,5.2
COc1ccccc1Oc1c(C)oc2c(CN3CCN(C)CC3)c(O)ccc2c1=O,-594.9*,x,x
COC(=O)NCc1ccc(Cl)c(Cl)c1,-70.7*,-2.7,-2.5
CC(C)C[C@@H]1CN=C(N)N1C[C@@H]1CCCN1C[C@H](C)N1C[C@@H](Cc2ccccc2)N(CCc2ccc(Cl)c(Cl)c2)C1=N,63.0,x,x
O=C(c1ccccc1)c1ccc(OCC(O)CNC2CCCc3ccccc32)cc1 (stereo not drawn),51.7,x,x
O=C(Nc1ccc(Oc2ccccc2)cc1)C1CCN(c2c3c(nc4ncnn24)CCC3)CC1,41.0,x,x
CCn1cc(C(=O)Nc2ccc(NC(=O)c3ccco3)cc2)c(=O)c2ccc(C)nc21,-58.8*,-8.1,-3.6
COc1ccc2c(c1)c(=O)oc1cc(O)ccc12,-298.5*,1.6,10.5
CC(C)NS(=O)(=O)c1ccc(OCC(=O)N(C)Cc2ccccc2)cc1,-555.1*,8.4,17.5
c1ccc(-c2noc(CN3CCN(c4cnccn4)CC3)n2)cc1,-91.8*,3.0,1.1
CCOC(=O)C1CCN(C(=O)c2c(C)oc3c2C(=O)c2ccccc2C3=O)CC1,48.4,x,x
CCCCCCSc1ccc(-c2nc3cc(C)ccn3c2NC2CCCCC2)cc1,46.6,x,x
S=c1nc(-c2ccc(Cl)cc2)[nH][nH]1,-396.0*,8.3,13.8
NC(N)=N/N=C/c1c(Cl)cccc1Cl,1.1,x,x
Oc1ccc(Br)cc1CNc1cccc2cccnc12,90.4,x,x
Cc1c(N=Cc2cccs2)c(=O)n(-c2ccccc2)n1C,-181.8*,0.6,8.4
CCOc1cc(/C=C2\C(=O)N(CCC#N)N=C2C)ccc1OCC(N)=O,57.8,x,x
CC(=O)Nc1ccc(NC2=C/C(=N/S(=O)(=O)c3cccs3)c3ccccc3C2=O)cc1,90.0,x,x
COc1ccc(-n2c(N)c(C(=O)NCC3CCCO3)c3nc4ccccc4nc32)c(OC)c1 (stereo not drawn),65.8,x,x
COc1ccc(CN2CCC(C(=O)Nc3ccc(Oc4cccnc4)cc3)CC2)cc1,58.4,x,x
SMILES,Apaf-1 act,Rh110 act interf,Apaf-1 act conf
N#Cc1c(N(CCO)CCO)nc(N)c2c(N)nc3c(c12)CC(=O)N3CC1CCCO1 (stereo not drawn),97.6,x,x
CCOc1cc(/C=C2/C(=O)N(c3ccccc3)N=C2C)ccc1OC(=O)c1ccco1,96.9,x,x
OC(CNc1ccccc1)COc1ccc(OCC(O)CNc2ccccc2)cc1 (stereo not drawn),-141.3*,2.9,5.4
COc1ccc(C2=NO[C@@H]3[C@@H]4C[C@@H]([C@H]5C(=O)N(C)C(=O)[C@@H]45)[C@H]23)c(OC)c1,-62.9*,7.7,13.6
N#Cc1c(N(CCO)CCO)nc(N)c2c(N)nc3c(c12)CC(=O)N3Cc1cccs1,72.8,x,x
COc1ccc(CN(C)C(=O)c2cc(S(=O)(=O)NCc3ccccc3)ccc2C)c(OC)c1,61.4,x,x
CC1CCN(C2=C(NS(=O)(=O)c3ccc(Br)cc3)C(=O)c3ccccc3C2=O)CC1,53.9,x,x
CCOC(=O)C1CCCN(C2CCN(Cc3nc(Cc4ccccc4)no3)CC2)C1 (stereo not drawn),-72.0*,-0.2,11.0
CC(C)[n+]1ccn(C2=C([O-])c3ccccc3C(=O)/C2=N\S(=O)(=O)c2ccccc2)c1,46.2,x,x
COc1ccccc1-c1ccc(=O)n(CC(=O)NCC2CCCO2)n1 (stereo not drawn),-50.0*,-1.0,6.9
O=C1Nc2ccc(S(=O)(=O)NCc3ccco3)c3cccc1c23,49.5,x,x
CN(Cc1ccccc1)C(=O)CN1C(=O)NC(C)(c2ccc(C(C)(C)C)cc2)C1=O (stereo not drawn),41.7,x,x
O/N=C/c1ccc2ccccc2n1,-50.0*,-1.9,1.3
O=C(c1ccco1)N1CCN(C(=O)c2cn(-c3ccccc3)nc2-c2ccc(F)cc2)CC1,72.0,x,x
O=C(Cc1cc(=O)[nH][nH]1)N/N=C/C=C/c1ccccc1,48.5,x,x
Cc1[nH]n(-c2ccccc2)c(=O)c1C(C[N+](=O)[O-])c1ccccc1Cl (stereo not drawn),79.1,x,x
CCCCCCCCCCCCC/C=C/[C@@H](O)[C@@H](N)CO,79.2,x,x
CCOC(=O)c1nn(-c2ccccc2)c(=O)cc1OCC(=O)Nc1cc(C)ccc1OC,-57.0*,4.5,-33.7
CCN(CC)CCOc1ccc(/C(=C(\Cl)c2ccccc2)c2ccccc2)cc1,66.5,x,x
CCCc1[nH]nc2c1C(c1ccc(OC)c(CSC3=NCCS3)c1)C(C#N)=C(N)O2 (stereo not drawn),41.0,x,x
O=C1c2ccccc2[C@@H]2C[C@@H](O)[C@H](Nc3cccc4ccccc34)CCN12,53.3,x,x
CCN(CC)c1ccc(/C=N/N2CCN(Cc3ccccc3)CC2)c(O)c1,-50.1*,0.3,13.8
COc1cc2[nH]c(=O)n(Cc3ccc(C(=O)NC4CCCC4)cc3)c(=O)c2cc1OC,-52.8*,6.7,3.4
COc1ccc(-c2oc3ncnc(NCCN4CCOCC4)c3c2-c2ccc(OC)cc2)cc1,42.1,x,x
O=C(NCc1ccc2c(c1)OCO2)c1cc(-c2ccccc2)c(N2CCOCC2)s1,-287.3*,8.3,22.3
SMILES,Apaf-1 act,Rh110 act interf,Apaf-1 act conf
Cc1cc(C)c2nc(N(CCCN(C)C)C(=O)c3ccc4c(c3)CCCC4)sc2c1,42.2,x,x
CCOc1ccccc1NC(=O)C(CC(C)C)NC(=O)C1CCCCC1 (stereo not drawn),-53.1*,1.7,-1.0
O=C1/C(=C\c2ccc(-c3ccccc3[N+](=O)[O-])o2)C(c2ccccc2)=NN1c1ccccc1,43.8,x,x
O=C(CSc1nnc(-c2ccc(F)cc2)n1CC1CCCO1)NCc1ccco1 (stereo not drawn),53.6,x,x
O=C(O)c1ccc2c3c(ncnc13)-c1ccccc1C2=O,44.0,x,x
CCOc1ccc(S(=O)(=O)N2CCc3ccccc3C2)cc1,-120.1*,-4.6,11.9
CCOc1nc2cnccc2n(CC(=O)Nc2ccccc2F)c1=O,-49.0*,-0.7,7.1
O=C(Nc1ccc(N2CCCC2)cc1)C(Cl)c1ccccc1 (stereo not drawn),65.0,x,x
Cc1cc(/C=C2\SC(=O)N(C)C2=O)c(C)n1-c1ccc(O)cc1,70.9,x,x
CN1N=C(C(C)(C)C)CC1=O,41.1,x,x
Cc1nc2ccc3nc(NC(=O)c4ccc(S(=O)(=O)N5CCOCC5)cc4)sc3c2s1,-80.1*,-6.9,-21.4
O=C(CSc1ccccn1)N1CCN(c2ccccc2)CC1,-49.0*,-9.6,6.2
Cc1ccc(NC2=C(N3CCCCC3)C(=O)c3ccccc3C2=O)cc1,81.2,x,x
c1ccc(CNc2nc(NCc3ccccc3)c3ccccc3n2)cc1,65.9,x,x
